According to ChEMBL document CHEMBL5653631, “A Potent and Selective ULK1 Inhibitor Suppresses Autophagy and Sensitizes Cancer Cells to Nutrient Stress” (iScience, 2018):
Values belong to the compound of their own block, whether it stands above or below them.

How the values were obtained:
[1] = biological target: Ribosomal protein S6 kinase alpha-1 (Homo sapiens) (UniProt Q15418); experiment: Inhibition of human recombinant RSK1 at 500 nM related to control ULK1
[2] = biological target: T1, Mitogen-activated protein kinase kinase kinase 3 (Homo sapiens) (UniProt Q99759); experiment: Inhibition of human recombinant MAP3K3 at 500 nM related to control ULK1
T1 sequence (whole entry): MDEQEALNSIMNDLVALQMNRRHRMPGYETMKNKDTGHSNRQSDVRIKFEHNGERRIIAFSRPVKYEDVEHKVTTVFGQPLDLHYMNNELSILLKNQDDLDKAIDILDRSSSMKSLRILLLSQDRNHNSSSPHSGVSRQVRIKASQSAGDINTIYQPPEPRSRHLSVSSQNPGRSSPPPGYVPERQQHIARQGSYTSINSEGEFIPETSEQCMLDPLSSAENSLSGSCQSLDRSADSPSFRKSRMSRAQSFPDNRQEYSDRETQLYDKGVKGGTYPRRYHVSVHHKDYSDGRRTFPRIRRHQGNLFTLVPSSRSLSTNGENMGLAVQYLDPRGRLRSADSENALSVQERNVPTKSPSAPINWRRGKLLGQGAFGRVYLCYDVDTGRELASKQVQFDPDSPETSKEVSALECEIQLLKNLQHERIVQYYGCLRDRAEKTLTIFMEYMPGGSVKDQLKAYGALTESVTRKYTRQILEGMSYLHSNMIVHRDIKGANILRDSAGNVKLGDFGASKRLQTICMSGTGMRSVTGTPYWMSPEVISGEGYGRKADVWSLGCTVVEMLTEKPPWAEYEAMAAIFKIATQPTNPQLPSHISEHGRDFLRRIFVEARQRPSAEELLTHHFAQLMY

[3] = biological target: Dual specificity protein kinase CLK1 (Homo sapiens) (UniProt P49759); experiment: Inhibition of human recombinant CLK1 at 15 nM related to control ULK1
[4] = biological target: T2, MAP kinase-activated protein kinase 5 (Homo sapiens) (UniProt Q8IW41); experiment: Inhibition of human recombinant MAPKAPK5 at 15 nM in presence of ATP by radiometric assay relative to control
T2 sequence (whole entry): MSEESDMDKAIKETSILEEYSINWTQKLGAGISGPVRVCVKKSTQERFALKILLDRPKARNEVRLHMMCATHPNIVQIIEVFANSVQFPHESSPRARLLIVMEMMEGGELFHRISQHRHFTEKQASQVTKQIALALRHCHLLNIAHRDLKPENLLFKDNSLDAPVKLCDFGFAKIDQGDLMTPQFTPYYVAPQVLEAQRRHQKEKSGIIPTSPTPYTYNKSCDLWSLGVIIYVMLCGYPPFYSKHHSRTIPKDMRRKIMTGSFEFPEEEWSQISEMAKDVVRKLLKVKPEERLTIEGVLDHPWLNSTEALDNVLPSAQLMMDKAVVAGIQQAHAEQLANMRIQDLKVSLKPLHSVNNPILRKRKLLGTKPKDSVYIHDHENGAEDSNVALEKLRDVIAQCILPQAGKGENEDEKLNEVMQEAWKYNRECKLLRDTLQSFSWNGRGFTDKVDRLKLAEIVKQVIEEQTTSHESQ

[5] = biological target: Proto-oncogene tyrosine-protein kinase Src (Homo sapiens) (UniProt P12931); experiment: Inhibition of human recombinant SRC at 15 nM in presence of ATP by radiometric assay relative to control
[6] = biological target: T3, Activin receptor type-1B (Homo sapiens) (UniProt P36896); experiment: Inhibition of human recombinant ALK4 at 15 nM related to control ULK1
T3 sequence (whole entry): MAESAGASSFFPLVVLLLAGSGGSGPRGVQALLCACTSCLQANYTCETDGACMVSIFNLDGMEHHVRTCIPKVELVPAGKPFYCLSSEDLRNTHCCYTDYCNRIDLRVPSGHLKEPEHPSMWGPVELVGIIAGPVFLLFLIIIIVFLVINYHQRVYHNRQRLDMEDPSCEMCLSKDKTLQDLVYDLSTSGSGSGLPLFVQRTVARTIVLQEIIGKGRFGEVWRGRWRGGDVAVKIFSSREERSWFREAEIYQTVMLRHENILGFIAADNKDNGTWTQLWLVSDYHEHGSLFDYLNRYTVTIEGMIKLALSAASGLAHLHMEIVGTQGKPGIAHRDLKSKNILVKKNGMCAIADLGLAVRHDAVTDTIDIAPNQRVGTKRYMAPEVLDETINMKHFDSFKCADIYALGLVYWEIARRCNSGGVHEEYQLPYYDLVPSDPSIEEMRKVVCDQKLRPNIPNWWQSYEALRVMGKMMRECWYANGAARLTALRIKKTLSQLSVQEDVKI
How it was run: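 Panel of 327 recombinant human kinases, each assayed in vitro by radiometric activity assay in duplicate at a single inhibitor concentration per compound, chosen with reference to its ULK1 inhibition. Activity remaining was expressed as percent of vehicle control, and percent inhibition was calculated as 100 minus percent activity remaining.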

[7] = biological target: T4, Mitogen-activated protein kinase 12 (Homo sapiens) (UniProt P53778); experiment: Inhibition of human recombinant p38gamma at 40 nM in presence of ATP by radiometric assay relative to control
T4 sequence (whole entry): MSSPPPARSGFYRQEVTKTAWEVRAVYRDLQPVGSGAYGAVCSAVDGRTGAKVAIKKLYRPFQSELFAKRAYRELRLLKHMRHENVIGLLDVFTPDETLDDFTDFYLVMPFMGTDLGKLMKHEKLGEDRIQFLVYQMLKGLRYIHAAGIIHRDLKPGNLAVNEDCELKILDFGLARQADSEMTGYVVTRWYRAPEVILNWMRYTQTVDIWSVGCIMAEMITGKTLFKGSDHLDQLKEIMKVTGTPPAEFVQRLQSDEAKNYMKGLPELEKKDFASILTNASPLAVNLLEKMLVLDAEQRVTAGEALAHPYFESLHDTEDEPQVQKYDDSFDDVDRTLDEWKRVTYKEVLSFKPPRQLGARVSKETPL

[8] = biological target: Serine/threonine-protein kinase 32B (Homo sapiens) (UniProt Q9NY57); experiment: Inhibition of human recombinant YANK2 at 40 nM in presence of ATP by radiometric assay relative to control
[9] = biological target: Serine/threonine-protein kinase 32C (Homo sapiens) (UniProt Q86UX6); experiment: Inhibition of human recombinant YANK3 at 40 nM in presence of ATP by radiometric assay relative to control
Serine/threonine-protein kinase 32C (Homo sapiens), sequence (Q86UX6 whole entry): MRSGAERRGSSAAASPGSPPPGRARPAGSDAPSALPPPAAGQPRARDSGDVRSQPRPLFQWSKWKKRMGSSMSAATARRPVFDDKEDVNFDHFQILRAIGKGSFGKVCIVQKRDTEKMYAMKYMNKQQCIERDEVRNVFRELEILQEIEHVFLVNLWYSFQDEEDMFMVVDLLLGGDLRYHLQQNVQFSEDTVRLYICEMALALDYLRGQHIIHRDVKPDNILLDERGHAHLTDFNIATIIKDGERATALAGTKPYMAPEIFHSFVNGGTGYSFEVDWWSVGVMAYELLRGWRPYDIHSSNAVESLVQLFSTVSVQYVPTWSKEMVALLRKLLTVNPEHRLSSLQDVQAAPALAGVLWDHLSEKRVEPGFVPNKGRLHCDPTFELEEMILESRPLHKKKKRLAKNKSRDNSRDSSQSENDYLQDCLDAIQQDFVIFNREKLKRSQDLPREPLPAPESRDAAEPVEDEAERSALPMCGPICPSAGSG

Dual specificity protein kinase CLK1 (Homo sapiens), sequence (P49759 whole entry, looked up): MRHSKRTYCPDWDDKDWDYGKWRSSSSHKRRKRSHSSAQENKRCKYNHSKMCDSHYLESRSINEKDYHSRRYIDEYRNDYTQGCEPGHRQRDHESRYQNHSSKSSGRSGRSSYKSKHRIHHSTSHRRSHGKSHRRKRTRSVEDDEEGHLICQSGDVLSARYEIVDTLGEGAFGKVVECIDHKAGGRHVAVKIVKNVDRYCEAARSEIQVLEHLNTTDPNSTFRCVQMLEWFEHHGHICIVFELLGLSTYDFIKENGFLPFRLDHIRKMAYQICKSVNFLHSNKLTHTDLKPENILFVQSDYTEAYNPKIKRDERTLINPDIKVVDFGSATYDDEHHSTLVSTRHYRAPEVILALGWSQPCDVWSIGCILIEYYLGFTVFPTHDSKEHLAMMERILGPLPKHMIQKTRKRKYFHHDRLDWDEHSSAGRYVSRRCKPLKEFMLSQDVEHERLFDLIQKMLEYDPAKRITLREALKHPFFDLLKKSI
Proto-oncogene tyrosine-protein kinase Src (Homo sapiens), sequence (P12931 2-536 limits assumed): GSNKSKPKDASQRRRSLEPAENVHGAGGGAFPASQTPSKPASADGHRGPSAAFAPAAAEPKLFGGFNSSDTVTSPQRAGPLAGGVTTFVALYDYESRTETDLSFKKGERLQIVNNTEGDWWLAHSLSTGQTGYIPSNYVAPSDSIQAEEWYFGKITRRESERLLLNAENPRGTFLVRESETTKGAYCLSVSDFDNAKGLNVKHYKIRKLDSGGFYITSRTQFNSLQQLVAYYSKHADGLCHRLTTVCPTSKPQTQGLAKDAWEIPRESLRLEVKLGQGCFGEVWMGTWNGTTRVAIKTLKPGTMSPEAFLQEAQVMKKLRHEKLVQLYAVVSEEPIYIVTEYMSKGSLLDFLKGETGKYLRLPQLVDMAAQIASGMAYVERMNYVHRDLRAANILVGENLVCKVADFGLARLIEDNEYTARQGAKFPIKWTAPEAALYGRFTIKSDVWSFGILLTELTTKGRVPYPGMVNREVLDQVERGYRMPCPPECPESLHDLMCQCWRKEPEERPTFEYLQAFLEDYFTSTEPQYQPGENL
Ribosomal protein S6 kinase alpha-1 (Homo sapiens), sequence (Q15418 whole entry): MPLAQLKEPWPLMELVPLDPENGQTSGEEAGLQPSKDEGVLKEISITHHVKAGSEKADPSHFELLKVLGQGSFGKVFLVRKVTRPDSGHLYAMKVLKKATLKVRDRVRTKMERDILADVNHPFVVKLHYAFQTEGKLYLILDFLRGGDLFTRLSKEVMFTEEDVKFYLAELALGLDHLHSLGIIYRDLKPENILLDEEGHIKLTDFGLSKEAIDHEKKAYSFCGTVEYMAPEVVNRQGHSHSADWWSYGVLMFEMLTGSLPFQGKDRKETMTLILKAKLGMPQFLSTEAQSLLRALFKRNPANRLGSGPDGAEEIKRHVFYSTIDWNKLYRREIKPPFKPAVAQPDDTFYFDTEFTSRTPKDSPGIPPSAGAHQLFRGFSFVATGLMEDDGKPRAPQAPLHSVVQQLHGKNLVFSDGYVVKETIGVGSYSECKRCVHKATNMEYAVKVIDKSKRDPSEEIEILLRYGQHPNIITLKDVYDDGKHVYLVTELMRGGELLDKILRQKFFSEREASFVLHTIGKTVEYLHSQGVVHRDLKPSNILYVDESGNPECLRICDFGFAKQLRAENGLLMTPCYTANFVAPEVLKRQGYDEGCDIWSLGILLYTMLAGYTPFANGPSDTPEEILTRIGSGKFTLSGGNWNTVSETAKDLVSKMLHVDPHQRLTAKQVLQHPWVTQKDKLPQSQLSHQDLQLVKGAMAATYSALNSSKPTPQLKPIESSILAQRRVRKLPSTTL
Serine/threonine-protein kinase 32B (Homo sapiens), sequence (Q9NY57 whole entry): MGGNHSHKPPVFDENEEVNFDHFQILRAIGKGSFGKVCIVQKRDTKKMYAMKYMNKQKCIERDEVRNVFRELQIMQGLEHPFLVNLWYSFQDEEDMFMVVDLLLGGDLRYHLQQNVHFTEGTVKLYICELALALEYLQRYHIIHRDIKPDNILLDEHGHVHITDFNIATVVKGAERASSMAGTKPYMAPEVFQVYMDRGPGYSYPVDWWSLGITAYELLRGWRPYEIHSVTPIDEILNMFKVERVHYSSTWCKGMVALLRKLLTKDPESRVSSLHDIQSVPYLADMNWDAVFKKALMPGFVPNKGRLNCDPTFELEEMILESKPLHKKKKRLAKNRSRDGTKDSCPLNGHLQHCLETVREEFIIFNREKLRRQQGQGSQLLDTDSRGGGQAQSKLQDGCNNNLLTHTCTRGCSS

fold change (FC) [1]: 0.26
fold change (FC) [2]: 0
SMILES: CNC(=O)c1ccccc1Oc1nc(Nc2cc(OC)c(OC)c(OC)c2)ncc1Br

fold change (FC) [3]: 0.95
inhibition [4]: 0%
inhibition [5]: 15%
fold change (FC) [6]: 0.23
SMILES: CC(C)[C@H](NC(=O)c1cc(-c2cnn3cc(-c4ccc(OCCN5CCCCC5)cc4)cnc23)cs1)C(F)(F)F

inhibition [7]: 0%
inhibition [8]: 3%
inhibition [9]: 5%
SMILES: O=C(N[C@@H](C1CC1)C(F)(F)F)c1cc(-c2cnn3cc(-c4ccc(F)cc4)cnc23)cs1
